Screens (PubChem BioAssay)
Only a selection was taken, and hits are over-represented in it overall.
T cruzi growth-1: T. cruzi intracellular proliferation inhibitors, primary screen, cell-based, beta-gal Tulahuen parasites, NIH3T3 host, luminescence; actives 5.9% (n = 77,000); inhibition, % at 8.34 µM; AID 624255, 2012; T. cruzi beta-gal in NIH3T3, GalScreen luminescence, 90 h;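 active = mean inhibition above about 93%, with at least 55% of replicates each passing it, limit read from the data, passing the limit was not always enough; inconclusive = only one of those two conditions holds; inactive = neither condition holds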
GASC1 inh: inhibitors of GASC-1 (KDM4C) histone demethylase, primary screen, biochemical, single concentration HTS | Lysine-specific demethylase 4C (Homo sapiens), Q9H3R0 | GST-KDM4C 2-372, H3K9me3 peptide, LANCE TR-FRET | inhibition, % at 12.5 µM | actives 0.15% (n = 96,000) | AID 720574, 2013;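 active = mean replicate inhibition above about 25%, with at least 55% of replicates also reaching it, limit read from the data, passing the limit was not always enough; inconclusive = only one of those two conditions met; inactive = neither condition met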
Target sequence (Q9H3R0 2-372 limits assumed): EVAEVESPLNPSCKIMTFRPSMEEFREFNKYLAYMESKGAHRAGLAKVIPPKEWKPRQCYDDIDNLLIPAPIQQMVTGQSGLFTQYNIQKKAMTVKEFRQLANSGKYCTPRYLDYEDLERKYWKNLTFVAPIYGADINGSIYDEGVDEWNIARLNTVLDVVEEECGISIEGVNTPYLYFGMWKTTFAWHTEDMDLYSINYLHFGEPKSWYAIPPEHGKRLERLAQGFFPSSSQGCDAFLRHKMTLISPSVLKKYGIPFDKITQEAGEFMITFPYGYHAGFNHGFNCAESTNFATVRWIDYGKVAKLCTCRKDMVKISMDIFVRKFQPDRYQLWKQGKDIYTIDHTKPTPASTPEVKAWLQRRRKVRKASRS
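reagent = H3K9me3 peptide substrate, Fe(II), 2-oxoglutarate | system = GST-tagged GASC-1 (JMJD2C) catalytic fragment, aa 2-372 | amount = enzyme final amount 10 nM | read-out = Fall in 671/618 emission ratio as inhibition | medium = HEPES buffer, pH 7.5, plus ascorbate | schedule = 30 min reaction, 60 min detection, RT | measured by = LANCE TR-FRET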
IDH1 R132H inh: inhibitors of IDH1 R132H reductase, primary screen, biochemical, plate reader, single point | Isocitrate dehydrogenase [NADP] cytoplasmic (Homo sapiens), O75874 | diaphorase/resazurin fluorescence, 60 min | inhibition, % at 10 µM | actives 0.18% (n = 70,000); in the data active = inhibition above about 34%; inconclusive = no clear call, values can overlap the other calls; inactive = below about 11%;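 note: 0% = DMSO and 100% = no enzyme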
T cruzi growth-2: T. cruzi intracellular proliferation inhibitors, confirmation, cell-based, NIH3T3 host, beta-gal parasite, luminescence, cherry-pick; shares compounds with T cruzi growth-1; T. cruzi beta-gal in NIH3T3, GalScreen luminescence, 90 h; inhibition, % at 8.35 µM; actives 72% (n = 5,600); AID 651739, 2012;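 active = mean replicate inhibition above about 95% and at least 55% of replicates individually reaching it, limit read from the data; inconclusive = only one of the two criteria is met; inactive = neither criterion is met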
T cruzi growth-3: inhibitors of intracellular T. cruzi replication, confirmation, NIH3T3 host cells, beta-gal parasites, cherry-pick, set 2. shares compounds with T cruzi growth-1. T. cruzi beta-gal in NIH3T3, GalScreen luminescence, 90 h. inhibition, % at 2.09 µM. actives 21% (n = 5,600). AID 651740, 2012;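 active = mean inhibition above about 95%, with at least 55% of replicates also reaching it, limit read from the data; inconclusive = meets just one of the two conditions; inactive = meets neither condition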;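 note: plate controls were neutral control median for no effect and positive control median for full effect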
NIH3T3 tox: cytotoxicity in mouse NIH/3T3 fibroblasts, confirmation, cytotoxicity control for T. cruzi proliferation inhibitor project, cell-based, cherry-pick, single point. shares compounds with T cruzi growth-1. NIH/3T3 viability, CellTiter-Glo ATP luminescence, 90 h. cytotoxicity (signal decrease), % at 8.35 µM. actives 14% (n = 5,600);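 active = mean signal decrease across replicates above about 35% based on untreated-well scatter, with enough replicates individually passing, limit read from the data; inconclusive = no rule stated though some were filed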;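 note: 0% = median of neutral control wells and 100% = median of positive control wells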
NIH3T3 tox 2: NIH/3T3 fibroblast cytotoxicity, confirmation, cytotoxicity control, cell-based, cherry-pick, single point, set 2; actives 56% (n = 5,600); shares compounds with T cruzi growth-1; inhibition, % at 24.9 µM; NIH/3T3 viability, CellTiter-Glo ATP luminescence, 90 h;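 active = mean loss of cell viability signal at or above a set limit, and enough replicates individually reaching it; inconclusive = meets only the mean limit or only the replicate share; inactive = meets neither condition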;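 note: 0% = median of neutral control wells and 100% = median of positive control wells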
Numbers without * were called inactive; u = inconclusive; x = not tested or not shown.

SMILES	T cruzi growth-1	GASC1 inh	IDH1 R132H inh	T cruzi growth-2	T cruzi growth-3	NIH3T3 tox	NIH3T3 tox 2
CC(C(=O)Nc1ccccc1-c1ccccc1)N(c1ccccc1)S(C)(=O)=O (stereo unspecified)	x	x	0	x	x	x	x
C[C@@H]1CN([C@H](C)CO)C(=O)c2cc(C3=CCCC3)cnc2O[C@H]1CN(C)C(=O)Nc1ccc(F)cc1	46	3	x	x	x	x	x
CO[C@H](CN(C)S(=O)(=O)c1ccc(Cl)cc1)[C@@H](C)CN([C@H](C)CO)S(=O)(=O)c1cccc(Cl)c1	76	-1	-1	x	x	x	x
Cc1ccc(-c2ccc3c(c2)O[C@@H](CN(C)C(=O)C2CCCCC2)[C@H](C)CN([C@@H](C)CO)S3(=O)=O)cc1	120*	-3	x	108*	u	32	97*
C[C@H]1CN([C@@H](C)CO)S(=O)(=O)c2ccc(C#CCN(C)C)cc2O[C@@H]1CN(C)S(=O)(=O)c1cccc(F)c1	x	3	0	x	x	x	x
Cc1ccc(C(C)C)c(OCC(=O)Nc2cccc3ncccc23)c1	x	x	10	x	x	x	x
Cc1ccc(S(=O)(=O)N(C)C[C@@H]2OCCCC[C@H](C)Oc3ccc(NS(=O)(=O)c4cccs4)cc3C(=O)N([C@@H](C)CO)C[C@H]2C)cc1	106*	1	-12	u	8	3	24
Cc1ccc(NC(=O)CSc2nnc(-c3ccc(Cl)cc3Cl)n2-c2ccccc2)cc1	x	x	0	x	x	x	x
C[C@@H]1CCCCO[C@@H](CN(C)Cc2ccc(C(=O)O)cc2)[C@H](C)CN([C@@H](C)CO)C(=O)c2cc(N(C)C)ccc2O1	29	1	1	x	x	x	x
O=C(NO)c1cccc(C(=O)N/N=C/c2ccccc2OCCO)c1	x	x	0	x	x	x	x
COc1ccc(NC(=O)Nc2ccc3c(c2)C(=O)N([C@H](C)CO)C[C@@H](C)[C@@H](CN(C)C(=O)NC2CCCCC2)OCCCC[C@@H](C)O3)cc1	x	-1	3	x	x	x	x
Cc1ccccc1S(=O)(=O)N1CC[C@@H]2[C@@H](CO)N(C)c3ccc(-c4ccccc4)cc3[C@@H]21	u	2	x	111*	108*	23	104*
COc1ccc(-c2nc(SCC(=O)Nc3ccc(Br)c(Cl)c3)n[nH]2)cc1	x	x	1	x	x	x	x
CCCc1cc(=O)[nH]c(SCC(=O)Nc2cccc(F)c2)n1	x	x	0	x	x	x	x
Cc1cccc(N(CC(=O)O)S(C)(=O)=O)c1C	x	x	0	x	x	x	x
COc1ccc(-c2ccc([C@@H]3[C@H](CO)N4CCCCN(C(=O)NC(C)C)C[C@@H]34)cc2)cc1	109*	1	x	108*	67	10	45*
O=C(CC1NCCNC1=O)Nc1ccccc1[N+](=O)[O-] (stereo unspecified)	x	x	0	x	x	x	x
C[C@H]1CN([C@@H](C)CO)C(=O)Cc2cc(NS(=O)(=O)c3ccc(Cl)cc3)ccc2O[C@@H]1CN(C)Cc1ccc(-c2ccccc2)cc1	99*	3	x	105*	53	6	107*
COc1ccc(NC(=O)N2CCCCN3[C@@H](CO)[C@H](c4ccc(C#CCC(C)C)cc4)[C@@H]3C2)cc1	114*	-5	x	98*	106*	118*	103*
C=CCn1c(-c2ccccc2)nn(CCC#N)c1=S	x	x	0	x	x	x	x
N#C[C@H]1[C@@H](c2ccc(C#Cc3cccc(F)c3)cc2)[C@H](CO)N1C(=O)C1CCC1	100*	-2	x	96*	105*	20	103*
CC(C)CC#Cc1ccc2c(c1)O[C@@H](CN(C)Cc1ccccc1)[C@H](C)CN([C@@H](C)CO)S2(=O)=O	125*	0	-2	106*	u	49*	104*
CCCC#Cc1ccc2c(c1)O[C@@H](CN(C)Cc1ccncc1)[C@@H](C)CN([C@@H](C)CO)S2(=O)=O	113*	4	7	102*	96*	26	100*
C[C@@H]1CCCCO[C@@H](CN(C)C(=O)Nc2ccc3c(c2)OCO3)[C@H](C)CN([C@H](C)CO)C(=O)c2cc(NC(=O)Nc3ccc(F)cc3)ccc2O1	102*	0	0	104*	84	-16	-12
CN(C)C(=O)c1cccc(-c2ccc3c(c2)[C@H]2[C@H](CCN2C(=O)C2CC2)[C@@H](CO)N3)c1	112*	6	x	93	48	-8	-7
SMILES	T cruzi growth-1	GASC1 inh	IDH1 R132H inh	T cruzi growth-2	T cruzi growth-3	NIH3T3 tox	NIH3T3 tox 2
O=C(N[C@@H]1C=C[C@H](CC(=O)N2CCc3ccccc3C2)O[C@H]1CO)C1CCOCC1	x	0	x	x	x	x	x
O=C(CC1NC2CCCCC2NC1=O)Nc1ccc([N+](=O)[O-])cc1 (stereo unspecified)	x	x	-1	x	x	x	x
CC(C)C(=O)Nc1ccc2c(c1)C(=O)N(C)[C@H]1CC[C@H](CC(=O)NCc3ccccc3)O[C@@H]1CO2	103*	1	x	98*	5	-9	-26
CO[C@@H]1CN(C)C(=O)c2cc(NC(=O)C3CC3)ccc2OC[C@H](C)N(Cc2cccc(F)c2)C[C@H]1C	99*	2	0	u	38	-2	0
C/C=C/c1ccc2c(c1)O[C@H](CN(C)Cc1ccc(F)cc1)[C@@H](C)CN([C@@H](C)CO)S2(=O)=O	117*	-1	1	u	89	8	104*
C[C@H](CO)N1C[C@H](C)[C@H](CN(C)C(=O)c2cccc(F)c2)Oc2cc(-c3cccc(F)c3)ccc2S1(=O)=O	44	-2	0	x	x	x	x
COc1ccc(/C=N/NC(=O)CCCCCCC(=O)Nc2ccccc2O)cc1	x	x	0	x	x	x	x
CCC(=O)NC[C@H]1[C@@H](c2ccc(-c3cccc(F)c3)cc2)[C@H](CO)N1C(=O)CC	30	-3	x	x	x	x	x
C[C@@H]1CN([C@H](C)CO)C(=O)c2cc(NC(=O)Nc3ccc4c(c3)OCO4)ccc2O[C@@H](C)CCCCO[C@H]1CN(C)S(=O)(=O)c1ccc(Cl)cc1	101*	-1	0	108*	43	-13	-10
CCCNC(=O)C[C@H]1C[C@H]2c3cc(NC(=O)C4CCC4)ccc3O[C@H]2[C@@H](CO)O1	-40	0	0	x	x	x	x
O=C(NO)c1ccc(C(=O)N/N=C/c2ccco2)cc1	x	x	0	x	x	x	x
